Measured values collected from several papers.
Lines come from different studies, so protocols differ.
tspO: tspO (Cereibacter sphaeroides, UniProt Q9RFC8)
TMEM97: Sigma intracellular receptor 2 (TMEM97, Homo sapiens, UniProt Q5BJF2)
Serine protease HTRA1 S328A: Serine protease HTRA1 (Homo sapiens, UniProt Q92743, S328A)

Structure (SMILES) | target | effect on | action | technique | pH | endpoint | value
Cc1cc2c(C(C)C)c(O)c(O)c(C=O)c2c(O)c1-c1c(C)cc2c(C(C)C)c(O)c(O)c(C=O)c2c1O | tspO | binding |  | fluorescence |  | Kd | 6 µM
COc1cc2c(cc1OC)CN(CCc1ccc(NC(=O)c3cc(OC)c(OC)cc3NC(=O)c3cnc4ccccc4c3)cc1)CC2 | TMEM97 | ligand displacement |  | radioligand |  | Ki | 0.0178 µM
Cc1c(-c2ccccc2)no[n+]1[O-] | Thioredoxin glutathione reductase (Schistosoma mansoni, UniProt Q962Y6) | enzyme activity | inhibitor |  |  | IC50 | > 50 µM
CCCN(CCC)CCc1ccc(OC)c(OCCc2ccccc2)c1 | TMEM97 | ligand displacement |  | radioligand |  | Ki | 0.0827 µM
CC(C)C[C@H](NC(=O)[C@H](Cc1ccccc1)NC(=O)c1cnccn1)B(O)O | Dipeptidyl peptidase 2 (Homo sapiens, UniProt Q9UHL4) | enzyme activity | inhibitor |  |  | IC50 | 8.5 µM
CC(C)C[C@H](NC(=O)CNC(=O)[C@H](C)NC(=O)c1ccc(S(=O)(=O)NC[C@H]2O[C@@H](C)[C@@H](O)[C@@H](O)[C@@H]2O)cc1)C(=O)N[C@@H](C)C(=O)N[C@H]1CCN(c2cc3c(cc2F)c(=O)c(C(=O)O)cn3C2CC2)C1 | Fucose-binding lectin PA-IIL (lecB, Pseudomonas aeruginosa, UniProt Q9HYN5) | ligand displacement |  | FP |  | Ki | 1.43 µM
CC[C@@H]1SC2(CCN(C)CC2)NC1=O | Muscarinic acetylcholine receptor M3 (CHRM3, Homo sapiens, UniProt P20309) | calcium signal | agonist |  |  | EC50 | 0.0328 µM
CC[C@H](C)[C@H](NC(=O)[C@H](Cc1c[nH]c2ccccc12)NC(=O)[C@H](C)NC(=O)[C@H](C)NC(=O)[C@H](Cc1ccc(O)cc1)NC(=O)[C@@H](N)CO)C(=O)N[C@@H](CC(=O)O)C(=O)N[C@H](C(=O)N[C@@H](CCC(=O)O)C(=O)N[C@@H](CO)C(=O)N[C@@H](CC(C)C)C(=O)O)C(C)C | Serine protease HTRA1 S328A | binding |  | ITC | pH 8 | Kd | 43.3 µM
OCCN1CCN(CCCN2c3ccccc3C=Cc3ccccc32)CC1 | TMEM97 | ligand displacement |  | radioligand |  | Ki | 0.126 µM
CC[C@H](C)[C@H](NC(=O)[C@H](Cc1c[nH]c2ccccc12)NC(=O)[C@H](C)NC(=O)[C@H](C)NC(=O)[C@H](Cc1ccc(O)cc1)NC(=O)[C@@H](N)CO)C(=O)N[C@@H](CC(=O)O)C(=O)N[C@@H](CO)C(=O)N[C@H](C(=O)N[C@@H](CC(C)C)C(=O)N[C@@H](C)C(=O)O)C(C)C | Serine protease HTRA1 S328A | binding |  | ITC | pH 8 | Kd | 3.9 µM
CC(C)(NC(=O)O[C@@H]1CN2CCC1CC2)c1csc(-c2ccc(F)cc2)n1 | Lysosomal acid glucosylceramidase (GBA1, Homo sapiens, UniProt P04062) | enzyme activity | inhibitor |  |  | IC50 | > 300 µM
COc1cc(Nc2ncc(F)c(Nc3ccc4c(n3)NC(=O)C(C)(C)O4)n2)cc(OC)c1OC | UDP-glucuronosyltransferase 1A1 (UGT1A1, Homo sapiens, UniProt P22309) | enzyme activity | inhibitor |  |  | IC50 | 0.158 µM
CC1CCN(CCCC(=O)c2ccc(F)cc2)CC1 | TMEM97 | ligand displacement |  | radioligand |  | Ki | 0.115 µM
COc1cc(/C=C/C(=O)CC(=O)/C=C/c2ccc(O)c(OC)c2)ccc1O | tspO | binding |  | fluorescence |  | Kd | 1.4 µM
CN(CCCN1c2ccccc2CCc2ccccc21)CC(=O)c1ccc(Cl)cc1 | TMEM97 | ligand displacement |  | radioligand |  | Ki | 2.01 µM
NC[C@@H]1[C@H]2CN3C(=O)c4cccn4[C@@H]4NC(N)=N[C@@]43[C@@H]2[C@]2(N=C(N)N[C@H]2O)[C@H]1Cl (single isomer, unassigned) | Proteasome subunit beta type-8, chymotrypsin-like site (PSMB8, Homo sapiens, UniProt P28062) | enzyme activity | inhibitor |  |  | IC50 | 2.8 µM
CC[C@H](C)[C@H](NC(=O)[C@H](Cc1ccccc1)NC(=O)[C@H](CC(=O)O)NC(=O)[C@H](CCCNC(=N)N)NC(=O)[C@@H](NC(=O)[C@H](C)NC(=O)[C@H](CC(C)C)NC(=O)[C@H](CC(N)=O)NC(=O)[C@H](CC(=O)O)NC(=O)[C@H](CC(C)C)NC(=O)[C@@H](NC(=O)[C@@H](NC(=O)[C@H](CO)NC(=O)[C@H](CCSC)NC(=O)[C@H](CCC(=O)O)NC(=O)[C@H](CC(=O)O)NC(=O)[C@H](CO)NC(=O)[C@H](Cc1ccccc1)NC(=O)[C@H](CO)NC(=O)CNC(=O)[C@H](CC(=O)O)NC(=O)[C@H](C)NC(=O)[C@@H](N)Cc1c[nH]cn1)[C@@H](C)O)[C@@H](C)CC)[C@@H](C)O)C(=O)N[C@@H](CC(N)=O)C(=O)N[C@@H](Cc1c[nH]c2ccccc12)C(=O)N[C@@H](CC(C)C)C(=O)N[C@H](C(=O)N[C@@H](CCC(N)=O)C(=O)N[C@H](C(=O)N[C@@H](CCCCN)C(=O)N[C@H](C(=O)N[C@H](C(=O)N[C@@H](CC(=O)O)C(=O)O)[C@@H](C)O)[C@@H](C)CC)[C@@H](C)O)[C@@H](C)CC | Glucagon receptor (GCGR, Homo sapiens, UniProt P47871) | reporter gene | agonist | luciferase |  | EC50 | > 1 µM
CC(C)C[C@H](NC(=O)[C@H](CO)NC(=O)[C@H](CCC(=O)O)NC(=O)[C@@H](NC(=O)[C@H](CC(C)C)NC(=O)[C@H](CC(=O)O)NC(=O)[C@H](CC(=O)O)NC(=O)[C@H](CC(=O)O)NC(=O)[C@@H](NC(=O)[C@H](Cc1c[nH]c2ccccc12)NC(=O)[C@@H](N)CCC(=O)O)[C@@H](C)O)C(C)C)C(=O)O | Serine protease HTRA1 S328A | binding |  | ITC | pH 8 | Kd | 39.7 µM
